The results in this text go back to PubChem BioAssay AID1040 (The Scripps Research Institute Molecular Screening Center, 2008).

By inhibition is commonly meant the relative decrease from the control value, in per cent.

Among all 200,000 compounds or so, about 2,000 (1%) were called active. The entries come from a sample that favours actives as a whole. Unmarked numbers belong to inactive results.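 Rule for the calls: active = inhibition above the campaign mean inhibition of all tested compounds plus 3 SD (cut at about 20% in these data); inactive = the rest.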

Sequence of Neuropeptide Y receptor type 1 (Homo sapiens) (P25929 whole entry, looked up): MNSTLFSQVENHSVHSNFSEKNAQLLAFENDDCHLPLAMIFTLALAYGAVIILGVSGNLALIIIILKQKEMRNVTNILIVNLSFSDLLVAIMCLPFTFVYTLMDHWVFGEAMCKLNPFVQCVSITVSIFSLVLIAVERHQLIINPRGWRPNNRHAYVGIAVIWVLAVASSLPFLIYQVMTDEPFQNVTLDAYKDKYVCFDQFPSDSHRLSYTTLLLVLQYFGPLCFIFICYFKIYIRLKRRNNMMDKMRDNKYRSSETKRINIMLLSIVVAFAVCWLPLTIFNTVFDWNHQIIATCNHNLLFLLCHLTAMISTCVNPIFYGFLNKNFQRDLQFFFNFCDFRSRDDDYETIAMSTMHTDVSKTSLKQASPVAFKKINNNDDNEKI

For the assay, the target named is Neuropeptide Y receptor type 1 (Homo sapiens) (UniProt P25929). Put plainly: blockers of human neuropeptide Y Y1 receptor – cell-based, primary screen (AID 1040).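 Note: 0% = DMSO wells given NPY plus isoproterenol and 100% = isoproterenol alone without NPY.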 The settings on record: HEK293-CNG Y1 cells, membrane potential fluorescence; at 3.6 µM; active compounds read high; NPY at EC95, then isoproterenol. In outline:
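Material: Y1- and CNG-channel-expressing HEK293 cells / Probe or stimulus: NPY 25 nM then isoproterenol 1 µM plus Ro 20-1724 25 µM / Doses: 3.6 µM single dose, DMSO 0.4% / Schedule: compound incubation 1 h at room temperature, readout 45 min post-stimulation / Signal: membrane potential fluorescence / Benchmarks: isoproterenol-only wells as full block versus NPY-plus-isoproterenol wells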
Consider `COc1ccc(N2CCN(C(c3cc4ccc(C)cc4[nH]c3=O)c3nnnn3C3CCCC3)CC2)cc1` (centres undefined), for which the inhibition was 0.99%. For `COc1cc(NC(=O)c2cc([N+](=O)[O-])ccc2Br)ccc1NC(=O)c1ccco1`, the inhibition is 30.1% (active). As to `CC(=O)c1cccc(CN2CCC(CO)(Cc3ccccc3)CC2)c1`, the inhibition is 2.21%. As for `O=C(CCCn1c(SCC(=O)c2ccc(F)cc2)nc2ccccc2c1=O)NCc1ccco1`, the inhibition was 3.6%. For `O=C(Nc1cccc(Cl)c1)c1cc([N+](=O)[O-])ccc1N1CCN(CCO)CC1`, the inhibition is 0.17%. Regarding `CCCc1[nH]nc2c1C(C1CC=CCC1)C(C#N)=C(N)O2` (centres undefined), the inhibition was -5.43%. Consider `Oc1ccc(-c2[nH]ncc2-c2nc3ccccc3s2)c(O)c1`, for which the inhibition is 62.6% (active). In the case of `Cc1ccc(CSc2nc3[nH]ncc3c(=O)[nH]2)cc1` it was 7.17%. The same measure for `O=C(CN1CCN(c2ccc(O)cc2)CC1)NC1CCCc2ccccc21` (centres undefined): 4.77%; for `CS(=O)(=O)n1nc(-c2ccccc2)nc1NCc1ccco1`: -0.86%. As for `CCC(C)[C@@H](C(=O)N1CCNCC1)n1cc(CCCCN)nn1` (some centres undefined), the inhibition was 1.85%.

Regarding `O=C(Cc1cccs1)Nc1cccc(-c2nc3ccccc3[nH]2)c1`, the inhibition was 3.86%. On to `CCCOc1ccc2c3c(c(=O)oc2c1OCCC)CCC3`, for which the inhibition was 21.1% (active). Turning to `OC(COCCC12CC3CC(CC(C3)C1)C2)CN1CCCCC1` (centres undefined), the inhibition was 26.9% (active).

For `CSc1cccc(NC(=S)N(Cc2ccccc2)Cc2ccccn2)c1`, the inhibition is 5.5%. For `OCCC1CN(Cc2cnc(-c3ccccc3)s2)CCN1CCc1ccccc1` (centres undefined), the inhibition was -0.62%. `CCC(=O)Nc1cccc(NC(=O)CSc2nnnn2C2CCCC2)c1`: the inhibition is 3.57%.

With `COCCNC(=O)c1onc(CSc2cccc(C)c2)c1C(=O)O`, the inhibition was 9.11%.

In the case of `CCC(c1nnnn1C1CCCC1)N(Cc1cccs1)Cc1cc2cccc(C)c2[nH]c1=O` (centres undefined), the inhibition is 20.4% (active).

Consider `CC(=O)Oc1c(C(=O)c2nnc(C)o2)c(=O)n(Cc2ccccc2)c2ccccc12`, for which the inhibition was 1.05%. Consider `CC(NC(=S)NC1CCCCC1)C(c1ccccc1)N1CCOCC1` (centres undefined), for which the inhibition is 0.27%.

For the compound `COc1cccc(CNCCc2c[nH]c3ccccc23)c1OCc1ccccc1F`, the inhibition was 21.9% (active). In the case of `c1ccc(-c2oc3ncnc(N4CCOCC4)c3c2-c2ccccc2)cc1` it was 4.24%; in that of `O=C(COc1cccc(F)c1)Oc1ccc(C(=O)c2ccccc2)cc1`, 2.24%. With `N#Cc1ccc(N2Cc3ccccc3/C2=N/C(=O)Nc2ccc(Cl)cc2)cc1`, the inhibition was -0.16%.

On to `Cc1nc([N+](=O)[O-])c(NCCCO)n1Cc1ccccc1`, for which the inhibition was -2.13%. The same measure for `O=C(NCc1ccccn1)c1cc(-c2ccccc2Cl)on1`: 9.55%. In the case of `CS(=O)(=O)N(CC(=O)N1CCCC1)Cc1ccccc1`, the inhibition is 1.29%.

Take `CN(C(=O)COc1ccccc1)c1nnc(-c2ccncc2)s1`: the inhibition was 7.86%.
